Experimental data: paper PMC11966317 (ACS Omega, 2025)

Tests used:
[1] = system: heart, liver, spleen, lungs, and kidneys; experiment: HE staining of major organs after treatment; format: in vivo, NOD/SCID mice; settings: kidneys after 10 mg/kg every 3 days, five doses
[2] = system: CHO-hPD-L1 tumors; experiment: Tumor volume and body weight during treatment; format: in vivo, NOD/SCID mice; settings: 10 mg/kg every 3 days, five doses, monitored every 3 days
Outline: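 Mice bearing CHO-hPD-L1 tumours were randomised to PBS or the anti-PD-L1 antibody (n = 3 each). Either was given at 10 mg/kg via the tail vein every 3 days, five doses over a 14-day cycle. Tumour volume and body weight were recorded. Endpoint was tumour volume >1500 mm3 or maximum diameter >20 mm.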

Question: For “Atezolizumab: anti-PD-L1 monoclonal antibody”, which “histopathology of major organs (HE staining)” value [1] is on record?
Answer: No histopathological abnormalities

Question: What about the “body weight versus PBS group” value [2] of the same substance?
Answer: no notable differences in body weight
